Experimental data of several laboratories.
JAK1 JH2: Tyrosine-protein kinase JAK1, JH2 (JAK1, Homo sapiens, UniProt P23458)
JAK1 JH1: Tyrosine-protein kinase JAK1, JH1 (JAK1, Homo sapiens, UniProt P23458)
JAK1: Tyrosine-protein kinase JAK1 (JAK1, Homo sapiens, UniProt P23458)

SMILES	target	assay	setting	remaining binding
Nc1ncc2c(n1)-c1c([nH]c3ccc(C#CC4CC4)cc13)CCCC2	JAK1 JH2	binding, competition with immobilised ligand	1 µM	97%
CS(=O)(=O)N1CCCC(NC(=O)[C@H](CCC2CCCCC2)NC(=O)c2ccc(CNC(=O)c3cnc4ccccn34)cc2)C1 (some centres unmarked)	JAK1 JH2	cell-free assay, competition with immobilised ligand	0.1 µM	100%
COc1ncc2cc3ccccc3nc2c1C#N	JAK1 JH2	cell-free assay, competition with immobilised ligand	5 µM	67%
O=C(c1ccc(Nc2ncc(Cl)c(-c3cc4ccccc4s3)n2)cc1)N1CCC(N2CCCC2)CC1	JAK1 JH1	binding, competition with immobilised ligand	1 µM	9.3%
Cc1cnn2ncc(-c3ccnc(N(C)C)n3)c2c1	JAK1 JH1	cell-free assay, competition with immobilised ligand	1 µM	98%
Nc1cnc(N2CCc3cc(S(=O)(=O)Nc4c(F)cc(Cl)cc4F)cc(N4CCCC4=O)c32)nc1	JAK1 JH1	cell-free assay, competition with immobilised ligand	1 µM	100%
CCN1CCN(Cc2ccc(C(=O)Nc3ccc(C)c(Oc4ccc5c(c4)CC(=O)N5)c3)cc2C(F)(F)F)CC1	JAK1 JH1	binding, competition with immobilised ligand	1 µM	76%
O=C(NCCCN1CCOCC1)c1ccc(Nc2nccc(-c3cc4ccccc4s3)n2)cc1	JAK1 JH1	binding, competition with immobilised ligand	1 µM	39%
O=C(NCC1CCOCC1)c1n[nH]cc1NC(=O)c1c(F)cccc1F	JAK1 JH2	binding, competition with immobilised ligand	1 µM	90%
CO[C@H]1CC[C@H](CNc2ccc(S(=O)(=O)NC(=O)c3ccc(N4CCN(CC5=C(c6ccc(Cl)cc6)CC(C)(C)CC5)CC4)cc3Oc3cnc4[nH]ccc4c3)cc2[N+](=O)[O-])CC1	JAK1 JH2	cell-free assay, competition with immobilised ligand	1 µM	100%
F[C@@H]1CCN(c2nccc(-c3cnn4ncccc34)n2)C1	JAK1	binding	1 µM	100%
O=C(c1ccc(Nc2nccc(-c3cc4ccccc4s3)n2)cc1)N1CCC(N2CCCC2)CC1	JAK1 JH2	binding, competition with immobilised ligand	1 µM	3.6%
CN1CCN(c2ccc(Nc3nccc(-c4ccccc4)n3)cc2C(F)(F)F)CC1	JAK1	binding	10 µM	0.45%
COc1ccc2c(c1)O[C@@H](c1ccc(OC)c(OC)c1)C[C@H]2NC(=O)C1(c2ccc3c(c2)OC(F)(F)O3)CC1	JAK1 JH2	cell-free assay, competition with immobilised ligand	1 µM	90%
O=C(Nc1c[nH]nc1C(=O)NC1CCNCC1)c1cc(F)cc(F)c1	JAK1 JH2	binding, competition with immobilised ligand	1 µM	82%
CNC(=O)[C@@H]1CC[C@@H](n2c(-c3ccc4cnccc4c3)nc3ccc(C(=O)NCc4cccc(C(N)=O)c4)cc32)C1	JAK1 JH2	binding, competition with immobilised ligand	1 µM	60%

SMILES	target	assay	setting	remaining binding
CN(C)c1nccc(-c2cnn3ncccc23)n1	JAK1	binding	1 µM	53%
COc1cnc(Nc2cccc(S(N)(=O)=O)c2)nc1N1CCN(c2ccccc2)C(=O)C1	JAK1 JH2	binding, competition with immobilised ligand	1 µM	44%
Cc1cnc(Nc2ccc(C(=O)N3CCC(N4CCCC4)CC3)cc2)nc1-c1cc2ccccc2s1	JAK1 JH1	binding, competition with immobilised ligand	1 µM	0%
C[C@H]1CCN(c2nccc(-c3cnn4ncccc34)n2)C1	JAK1	binding	1 µM	62%
CN(C(=O)c1ccccc1)c1cc(N(C)c2ccc3c(c2)CCc2ccc(C(=O)NCCN4CCOCC4)cc2C3=O)ccc1F	JAK1 JH2	cell-free assay, competition with immobilised ligand	1 µM	88%
CN(C)c1nccc(-c2cnc3ncccn23)n1	JAK1	binding	1 µM	67%
C[C@@H]1CN(c2cc(-c3n[nH]c4ccc(OC5(C)CC5)cc34)ncn2)C[C@H](C)O1	JAK1 JH2	cell-free assay, competition with immobilised ligand	0.1 µM	79%
O=C(NCCCN1CCOCC1)c1ccc(Nc2ncc(Cl)c(-c3ccc(Cl)s3)n2)cc1	JAK1 JH2	binding, competition with immobilised ligand	1 µM	46%
c1cncc(-c2cccc(Nc3nccc(NC4CCCCC4)n3)c2)c1	JAK1 JH1	binding, competition with immobilised ligand	10 µM	14%
O=C(c1ccc(Nc2ncc(Cl)c(-c3ccc(Cl)s3)n2)cc1)N1CCC(N2CCCC2)CC1	JAK1 JH1	binding, competition with immobilised ligand	1 µM	8.6%
CN(C)c1ncc(F)c(-c2cnn3ncccc23)n1	JAK1	binding	1 µM	89%
c1ccc(N2CCN(Cc3nc4ccccc4[nH]3)CC2)nc1	JAK1 JH2	binding, competition with immobilised ligand	1 µM	76%
N[C@@H]1CCN(c2nccc(-c3cnn4ncccc34)n2)C1	JAK1 JH1	cell-free assay, competition with immobilised ligand	1 µM	100%
CCS(=O)(=O)c1cc2cc(C[C@](O)(CC(C)(C)c3ccc(F)cc3C(N)=O)C(F)(F)F)[nH]c2cn1	JAK1 JH2	cell-free assay, competition with immobilised ligand	1 µM	95%
c1cnn2ncc(-c3ccnc(N4CCC45COC5)n3)c2c1	JAK1	binding	1 µM	67%
COc1cnc(Nc2cccc(S(N)(=O)=O)c2)nc1N1CCN(c2ccccc2)CC1	JAK1 JH1	binding, competition with immobilised ligand	1 µM	48%
